Results on 19 compounds are retold here after ChEMBL document CHEMBL4765327, “Design and synthesis of thiourea-based derivatives as Mycobacterium tuberculosis growth and enoyl acyl carrier protein reductase (InhA) inhibitors” (Eur J Med Chem, 2020).

The MIC is the least concentration at which growth counts as inhibited. What is called pIC50 is −log10 of the IC50, conventionally taken in molar units.

pIC50: −log10 of the molar value.

Data set [1] deals with Mycobacterium tuberculosis. Kind of data set: Antimycobacterial activity against Mycobacterium tuberculosis H37Rv assessed as inhibition of microbial growth incubated for 1 week by alamar blue based assay. The data set is classed as functional. The following applies: 168 h, time 1 weeks. The method in brief:
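M. tuberculosis H37Rv by Microplate Alamar Blue Assay; MIC reported in μg/mL, with isoniazid, rifampicin and ethambutol run as standard drugs.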
A general note: Resazurin is reduced to fluorescent resorufin, in cell work by metabolically active cells.

The test system of data set [2] is Mycobacterium tuberculosis. As to the kind of experiment: Antimycobacterial activity against Mycobacterium tuberculosis H37Rv infected in mouse primary macrophage cells assessed as reduction in colony forming unit at 10 uM incubated for 48 hrs followed by macrophage lysis and measured after 3 weeks by alamar blue based serial dilution method. The note with it: time 23 day. The data set is classed as functional. The method in brief:
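Macrophages infected with M. tuberculosis, then exposed to compounds at 10 μM final for two days; bacteria suspended in 7H9 broth, serially diluted, plates incubated at 37 °C and growth read after three weeks.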

Data set [3] has as its target T1, Enoyl-[acyl-carrier-protein] reductase [NADH] (Mycobacterium tuberculosis, UniProt P9WGR1).
T1 sequence (P9WGR1 whole entry): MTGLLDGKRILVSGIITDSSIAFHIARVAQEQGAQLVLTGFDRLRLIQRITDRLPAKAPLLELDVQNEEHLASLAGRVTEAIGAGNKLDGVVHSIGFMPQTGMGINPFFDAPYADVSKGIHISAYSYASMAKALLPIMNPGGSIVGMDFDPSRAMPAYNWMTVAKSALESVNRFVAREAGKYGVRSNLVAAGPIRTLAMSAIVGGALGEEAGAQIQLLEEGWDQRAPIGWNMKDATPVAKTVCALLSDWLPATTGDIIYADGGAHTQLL
As to the kind of experiment: Inhibition of recombinant Mycobacterium tuberculosis His6-tagged InHA expressed in Escherichia coli BL21 using trans-2-dodecenoyl-Coenzyme A as substrate. The essentials: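 M. tuberculosis InhA screened at 50 μM, and compounds above 70% inhibition also at 5 μM; triclosan positive control; triplicate assays; IC50 from 4-parameter curve fit using at least seven points.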

Data set [4] is described as follows: Cytotoxicity against mouse RAW264.7 cells assessed as reduction in cell viability at 50 ug/ml incubated for 72 to 96 hrs by MTT assay. The class given is cell-based. The following applies: at 50 µg/mL, time 72-96 hrs, read-out: INH. A general note: Tetrazolium dyes change colour on reduction, which living cells bring about.
Data set [5] concerns Mycobacterium tuberculosis. Kind of data set: Antimycobacterial activity against Mycobacterium tuberculosis H37Rv assessed as reduction in colony forming unit at 1 to 10 ug/ml incubated for 7 days in nutrient starvation medium by alamar blue based serial dilution method. The note with it: dose 1-10 µg/ml; time 7 day. The class given is functional. The essentials:
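Culture starved in PBS at 37 °C for six weeks, then exposed to compounds, isoniazid or rifampicin at 10 μg/ml for seven days; persisters counted by MPN assay.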

Take `O=C(NCc1ccccc1Br)Nc1ccccc1`: the minimum inhibitory concentration (MIC) in data set [1] was greater than 82 µM. With `Cc1ccc(NC(=S)Nc2ncccc2C)cc1`, in data set [1], the MIC amounted to 97.3 µM. As for `O=[N+]([O-])c1ccc(NC(=S)NCc2ccccc2Cl)cc1`, the MIC in data set [1] is 2.42 µM. Also, the “fold change (FC)” value is on record as 1.8 in data set [2] and 2.6 in data set [5]. Besides, the pIC50 in data set [3] is 4.75. For the same compound, the cytotoxicity at 50 ug/ml in data set [4] worked out at 29.9%. In the case of `CO[C@H]1/C=C/O[C@@]2(C)Oc3c(C)c(O)c4c(O)c(c(/C=N/N5CCN(C)CC5)c(O)c4c3C2=O)NC(=O)/C(C)=C\C=C\[C@H](C)[C@H](O)[C@@H](C)[C@@H](O)[C@@H](C)[C@H](OC(C)=O)[C@@H]1C` [RIFAMPIN], in data set [1], the MIC is 0.12 µM. Moreover, the “fold change (FC)” value in data set [5] came to 1.6. As to `Cc1cccnc1NC(=S)Nc1ccccc1`, in data set [1], the MIC was greater than 103 µM. Regarding `Cc1cccnc1NC(=S)Nc1ccc(Cl)cc1Cl`, the MIC in data set [1] amounted to 2.5 µM. Also, the “fold change (FC)” value is reported as 1.4 in data set [2] and 2.3 in data set [5]. Besides, the cytotoxicity at 50 ug/ml in data set [4] was 34%.

As to `Cc1cccnc1NC(=S)Nc1ccc2ccccc2c1`, the minimal inhibitory concentration (MIC) in data set [1] is greater than 85.3 µM. As for `S=C(NCc1ccccc1Cl)Nc1ccccc1`, the minimal inhibitory concentration (MIC) in data set [1] is greater than 90.2 µM. Regarding `O=[N+]([O-])c1ccc(NC(=S)NCc2ccccc2Br)cc1`, the MIC in data set [1] is 4.26 µM. Besides, in data set [3], the negative logarithm of the IC50 (pIC50) is 4.81. In data set [4], the cytotoxicity at 50 ug/ml turned out to be 24.9%. Consider `Cc1cccnc1NC(=S)Nc1cc(C(F)(F)F)cc(C(F)(F)F)c1`, for which, in data set [1], the minimum inhibitory concentration (MIC) was greater than 66 µM. Take `COc1ccc(NC(=S)Nc2ncccc2C)cc1`: the MIC in data set [1] was 45.8 µM. Regarding `Cc1cccnc1NC(=S)Nc1ccccc1C(F)(F)F`, the minimal inhibitory concentration (MIC) in data set [1] was greater than 80.4 µM. Regarding `S=C(NCc1ccccc1Br)Nc1ccccc1`, in data set [1], the MIC was greater than 77.9 µM. For `Cc1cccnc1NC(=S)Nc1ccc(I)cc1`, the MIC in data set [1] came out at 2.11 µM. Besides, in data set [4], the cytotoxicity at 50 ug/ml was 31.2%. Also, in data set [5], the “fold change (FC)” value is 2. `NNC(=O)c1ccncc1` [ISONIAZID]: the minimum inhibitory concentration (MIC) in data set [1] is 0.36 µM. Besides, the “fold change (FC)” value is 2.5 in data set [2] and 1.4 in data set [5]. For the compound `Cc1cccnc1NC(=S)Nc1ccc(Br)cc1`, the MIC in data set [1] amounted to 2.42 µM. Further, in data set [4], the cytotoxicity at 50 ug/ml came to 30.8%.

`CC[C@@H](CO)NCCN[C@@H](CC)CO` [ETHAMBUTOL]: the MIC in data set [1] is 7.6 µM. For `Cc1cccnc1NC(=S)Nc1ccc(F)cc1`, in data set [1], the MIC was found to be 47.9 µM. Still for that read-out and setting: then `O=C(NCc1ccccc1Cl)Nc1ccccc1`, with greater than 95.8 µM.
